TAAR1 antag: antagonists of human TAAR1. Q96RJ0. CHO RD-HGA16 TAAR1, Fluo-8 calcium fluorescence, antagonist. inhibition, % at 3 µM. 360,000 compounds, 1.5% hits;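 active means inhibition above a per-plate cutoff, the mean inhibition of test compounds on that plate plus 3 SD, cut at about 49% in these data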;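 further: 0% = DMSO plus EC80 beta-PEA response and 100% = DMSO alone without agonist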
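test system = CHO RD-HGA16 cells bearing hTAAR1 | replication = singlicate | controls = DMSO-only wells and EC80 β-PEA-stimulated wells | reagent = EC80 β-phenethylamine stimulus | read-out basis = percent inhibition of PEA-evoked calcium signal, max/basal emission ratio | schedule = seeding 17-24 h prior, 75-min 37 °C, 30-min RT dye loading | signal = kinetic Fluo-8 calcium fluorescence measurement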
TAAR1 agonist: human TAAR1 agonism | activation, % at 3 µM | 360,000 compounds, 0.99% hits | CHO RD-HGA16 TAAR1, Fluo-8 calcium fluorescence; vehicle wells 0%, saturating PEA agonist 100%;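 active means activation above the mean activation of all test compounds in the run plus 3 SD, cut at about 38% in these data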
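Signal – calcium-sensitive Fluo-8 signal, excitation 470-495, emission 515-575 nm · System – RD-HGA16 (CHO) cells co-expressing Gα16 and hTAAR1 · Incubation – 17-24 h seeding, 75 min 37 °C dye, 30 min RT · Compound dosing – 3 µM single concentration · Repeats – no replicates (n 1)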
zfTRPN1 agonist: activates the zebrafish TRPN1 channel | HEK293 zebrafish TRPN1-YFP, Fluo-8 calcium fluorescence; 100% = response to 87 µM carbachol | activation, % at 3 µM | 220,000 compounds, 0.18% hits | AID 1424;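 active means activation above its plate's cutoff, the mean activation of test wells on that plate plus 3 SD, cut at about 19% in these data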;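 further: 0% = DMSO alone and 100% = 87 µM carbachol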
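Assay system: Zebrafish TRPN1-YFP in HEK293 cells | Incubation: Dye loading 1 h at 37 °C, then 30 min room temperature | Measured by: Kinetic Fluo-8 fluorescence, ex 470-495, em 515-575 nm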
GPR7 antag: blocks human GPR7 receptor signaling; P48145; GPR7-expressing cells, fluorescence antagonist assay; inhibition, % at 4.4 µM; 290,000 compounds, 1.1% hits; in the data active means inhibition above about 16%, passing the limit was not always enough;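 further: cells stimulated with the agonist NPW; 0% = agonist with vehicle and 100% = vehicle without agonist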
LANA-H2B inh: blocks KSHV LANA binding to histone H2A/H2B; 320,000 compounds, 0.6% hits; inhibition, % (concentration not given with the values); cell-free LANA-H2A/H2B peptide, fluorescence polarization; Q9QR71; AID 2629; in the data active means inhibition mostly above about 10%, no sharp cut-off; inactive means mostly below about 6.7%
TRPML3 ag: human mucolipin-3 channel agonism; activation, % at 3 µM; 220,000 compounds, 0.29% hits; HEK293 TRPML3-YFP, Fluo-8 calcium fluorescence; 100% = the carbachol control signal;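 active means activation above its plate's cutoff, the mean activation of the plate's test wells plus 3 SD, cut at about 12% in these data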;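 further: 0% = DMSO only wells and 100% = carbachol wells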
Target sequence (Q8TDD5 whole entry, looked up): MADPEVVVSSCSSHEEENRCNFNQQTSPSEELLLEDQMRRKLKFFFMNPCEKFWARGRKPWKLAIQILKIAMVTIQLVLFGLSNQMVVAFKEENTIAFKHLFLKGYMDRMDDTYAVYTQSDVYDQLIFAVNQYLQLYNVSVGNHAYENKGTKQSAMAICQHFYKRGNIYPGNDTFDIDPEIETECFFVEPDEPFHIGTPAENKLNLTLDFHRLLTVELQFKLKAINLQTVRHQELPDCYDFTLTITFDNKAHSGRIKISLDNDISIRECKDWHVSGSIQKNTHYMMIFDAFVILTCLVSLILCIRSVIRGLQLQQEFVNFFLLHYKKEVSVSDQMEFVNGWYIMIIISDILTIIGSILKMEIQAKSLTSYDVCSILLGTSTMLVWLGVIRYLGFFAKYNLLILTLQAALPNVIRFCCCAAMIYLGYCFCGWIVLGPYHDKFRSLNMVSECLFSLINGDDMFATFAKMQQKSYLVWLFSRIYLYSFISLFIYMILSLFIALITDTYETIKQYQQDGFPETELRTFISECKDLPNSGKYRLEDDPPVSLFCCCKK
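Test system – HEK293 line with stable expression of human TRPML3-YFP channel · Control set – carbachol 87 µM final as high control (100%), DMSO as low control (0%) · Signal – Fluo-8 calcium dye fluorescence, ex 470-495, em 515-575 nm · Incubation – 1-h 37 °C dye load, 5-s basal, 120-s post-compound reads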
* marks the source's active call; other numbers are inactive results; ! = a repeat was not active. Rows were chosen to be rich in hits. Some 3.4% of all compounds tested hit in one or more screens of this group.

What do the screens show for `Cc1ccc(Nc2nc(NCc3ccccc3)nc3ccsc23)c(C)c1`?
TAAR1 antag: 88*; TAAR1 agonist: 29

What do the screens show for `CC(C)(C)c1cc(NC(=O)C2(C)CCN2C(=O)C2(c3ccccc3)CC2)no1` (stereo not given)?
TAAR1 antag: 5; TAAR1 agonist: -1

Results for CC1(C)CC(NC(=O)c2cccc(S(=O)(=O)N(Cc3ccccc3)c3ccccc3)c2)CC(C)(C)N1 ?
TAAR1 antag: -13; TAAR1 agonist: 0; LANA-H2B inh: 1

Results for CN(c1cccc(NC(=O)c2ccc(N(C)S(=O)(=O)c3ccccc3)cc2)c1)S(C)(=O)=O ?
TAAR1 antag: 63*; TAAR1 agonist: 24; zfTRPN1 agonist: 16; GPR7 antag: 6; LANA-H2B inh: -7; TRPML3 ag: 5

Results for COc1cccc(CNC(=O)[C@H]2CCCN2C(=O)[C@H]2CCCN2C(=O)c2ccc(C)c(C)c2)c1 ?
TAAR1 antag: -18; TAAR1 agonist: 0

How did COc1cc(N(C)C)ccc1[C@]1(O)C(=O)N(C)c2ccc(Br)cc21 do in these assays?
TAAR1 antag: 0; TAAR1 agonist: 3

How did CCN(C[C@H]1N[C@@](CC)(C(=O)OC)[C@H]2C(=O)N(Cc3ccccc3)C(=O)[C@@H]12)S(=O)(=O)c1ccc(OC(F)(F)F)cc1 do in these assays?
TAAR1 antag: 25; TAAR1 agonist: 1

Results for CSc1cccc(NC(=S)N(CCCN2CCCC2)Cc2cccn2Cc2ccc(Cl)cc2)c1 ?
TAAR1 antag: 18; TAAR1 agonist: 25; zfTRPN1 agonist: 0; GPR7 antag: 7; LANA-H2B inh: 13*; TRPML3 ag: 0

Results for CCOC(=O)C1=CCC(c2ccc([N+](=O)[O-])cc2)N(S(=O)(=O)c2ccc(C)cc2)C1 (stereo not given) ?
TAAR1 antag: 20; TAAR1 agonist: -1

What do the screens show for `CC(C)OCCCNC(=O)CN1C(=O)CSc2ccc(S(=O)(=O)N3CCCCC3)cc21`?
TAAR1 antag: -20; TAAR1 agonist: -1; GPR7 antag: 2; LANA-H2B inh: 22*

What do the screens show for `O=C(NCc1cccc(C(F)(F)F)c1)C1CCCN(c2ncccn2)C1` (stereo not given)?
TAAR1 antag: 11; TAAR1 agonist: 16; zfTRPN1 agonist: 0; GPR7 antag: -6; LANA-H2B inh: 131*; TRPML3 ag: 0

Results for CCN(Cc1ccccc1)C(=O)c1cc(-c2ccc(OC)c(OC)c2)nc2ccccc12 ?
TAAR1 antag: 67*; TAAR1 agonist: 3; GPR7 antag: -6; LANA-H2B inh: -3

What do the screens show for `Cc1ccc(S(=O)(=O)N2CCOC2CNC(=O)C(=O)NCCCc2ccccc2)cc1` (stereo not given)?
TAAR1 antag: -23; TAAR1 agonist: 11; GPR7 antag: -7; LANA-H2B inh: -3

What do the screens show for `COc1cccc(CNC(=O)[C@H]2CCCN2C(=O)[C@H]2CCCN2C(=O)c2ccccc2C(F)(F)F)c1`?
TAAR1 antag: -12; TAAR1 agonist: 0

How did Cc1noc(C)c1COc1cccc(C(=O)OC(C)C(=O)Nc2ccc3c(c2)OCO3)c1 (stereo not given) do in these assays?
TAAR1 antag: 13; TAAR1 agonist: 12; zfTRPN1 agonist: 0; GPR7 antag: 19*; LANA-H2B inh: 1; TRPML3 ag: 0

What do the screens show for `CCOc1ccc(S(=O)(=O)NCc2ccncc2)cc1`?
TAAR1 antag: 1; TAAR1 agonist: 6; zfTRPN1 agonist: 6; GPR7 antag: 21*; LANA-H2B inh: 5; TRPML3 ag: 3

What do the screens show for `COc1ccc2ccccc2c1CNC(C)c1ccccc1` (stereo not given)?
TAAR1 antag: -1; TAAR1 agonist: 0; GPR7 antag: 3; LANA-H2B inh: 12

What do the screens show for `Cc1ccc(C)c(-n2ccnc2SCC(=O)c2c(N)n(C3CC3)c(=O)[nH]c2=O)c1`?
TAAR1 antag: -20; TAAR1 agonist: 14; LANA-H2B inh: active

How did O=C(c1cccc(S(=O)(=O)N2CCCCC2)c1)N(CCc1ccccc1)Cc1ccccc1 do in these assays?
TAAR1 antag: 24; TAAR1 agonist: 1; LANA-H2B inh: 6

How did N#C/C(=C/c1ccc(O)c(O)c1)C(=O)NCc1ccc(Cl)cc1 do in these assays?
TAAR1 antag: 6; TAAR1 agonist: 48*; GPR7 antag: 0; LANA-H2B inh: 5

Results for CN(Cc1ccccc1)C(=O)c1cccc(NC(=O)Cc2ccc(NC(=O)C3CCCN(S(=O)(=O)c4cccc([N+](=O)[O-])c4)C3)cc2)c1 (stereo not given) ?
TAAR1 antag: -11; TAAR1 agonist: 0

How did O=C1NC(=S)SC1=Cc1ccc2c(c1)OCO2 do in these assays?
TAAR1 antag: -10; TAAR1 agonist: 2

Results for S=C(NCc1ccccc1)Nc1cccc2cnccc12 ?
TAAR1 antag: 23; TAAR1 agonist: 3; GPR7 antag: 6; LANA-H2B inh: -1

How did COc1cccc(C(c2nnnn2Cc2ccccc2)N2CCN(C3CCCC3)CC2)c1OC (stereo not given) do in these assays?
TAAR1 antag: 53*; TAAR1 agonist: 24; zfTRPN1 agonist: 1; GPR7 antag: 1; LANA-H2B inh: 3; TRPML3 ag: 1

What do the screens show for `COCCC1CCCCN1C(=O)c1cc(COc2ccc(C)nc2)on1` (stereo not given)?
TAAR1 antag: 0; TAAR1 agonist: 2; GPR7 antag: -7; LANA-H2B inh: 45*

How did O=C(COC(=O)c1c(F)cccc1F)Nc1cccc(S(=O)(=O)N2CCCCC2)c1 do in these assays?
TAAR1 antag: 50*; TAAR1 agonist: 14

What do the screens show for `O=C(CCNC(=O)c1ccc([N+](=O)[O-])cc1)Oc1ccc(F)c(F)c1`?
TAAR1 antag: 0; TAAR1 agonist: 6; LANA-H2B inh: -5

Results for Cc1cc(C)c(C)c(C(=O)CSc2nnc(-c3ccc4[nH]c(C)c(C)c4c3)o2)c1C ?
TAAR1 antag: 69*; TAAR1 agonist: 6; zfTRPN1 agonist: 0; GPR7 antag: -8; LANA-H2B inh: 4; TRPML3 ag: 1

What do the screens show for `Cc1ccc(S(=O)(=O)Nc2ccccc2C(=O)N2CCN(C)CC2)cc1`?
TAAR1 antag: -8; TAAR1 agonist: 0; GPR7 antag: -4; LANA-H2B inh: 102*

What do the screens show for `COc1ccc(S(=O)(=O)N2CCC(C(=O)NCCCc3ccccc3)CC2)cc1`?
TAAR1 antag: -28; TAAR1 agonist: 2; GPR7 antag: -1; LANA-H2B inh: 3

What do the screens show for `CN(c1cccc(NC(=O)COc2ccccc2)c1)S(C)(=O)=O`?
TAAR1 antag: -4; TAAR1 agonist: 7; zfTRPN1 agonist: 0; GPR7 antag: -6; LANA-H2B inh: 0; TRPML3 ag: 0

Results for O=C(Nc1nc(-c2ccccc2)cs1)c1ccc2c(=O)n3c(nc2c1)CCCCC3 ?
TAAR1 antag: 59*; TAAR1 agonist: 15; zfTRPN1 agonist: 4; GPR7 antag: -13; LANA-H2B inh: 2; TRPML3 ag: 3

Results for CC(=O)Nc1ccc(NC(=O)COC(=O)C2(c3ccc(Cl)cc3)CCCC2)cc1 ?
TAAR1 antag: 49*; TAAR1 agonist: 39*; zfTRPN1 agonist: 11; GPR7 antag: 2; LANA-H2B inh: -3; TRPML3 ag: 4
